Data taken from ChEMBL document CHEMBL3774372, “Design, physico-chemical properties and biological evaluation of some new N-[(phenoxy)alkyl]- and N-{2-[2-(phenoxy)ethoxy]ethyl}aminoalkanols as anticonvulsant agents” (Bioorg Med Chem, 2016).
Activity calls are given as the source filed them.

Legend:
Mus musculus [1] = test: Anticonvulsant activity in mouse assessed as protection against maximal electric shock-induced seizures at 30 mg/kg, ip measured after 0.5 hrs; type: functional, organism-based
How it was run: (§1)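 Mice dosed ip with suspension in 0.5% methylcellulose; maximal electroshock applied at the listed time after dosing. Protection = abolition of hindlimb tonic extension component of seizure; reported as animals protected/animals tested.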

Mus musculus [2] = test: Anticonvulsant activity in mouse assessed as protection against maximal electric shock-induced seizures at 30 mg/kg, ip measured after 4 hrs; type: functional, organism-based; how it was run: as §1
Mus musculus [3] = test: Anticonvulsant activity in mouse assessed as protection against maximal electric shock-induced seizures at 100 mg/kg, ip measured after 0.5 hrs; type: functional, organism-based; how it was run: as §1
Mus musculus [4] = test: Anticonvulsant activity in mouse assessed as protection against maximal electric shock-induced seizures at 100 mg/kg, ip measured after 4 hrs; type: functional, organism-based; how it was run: as §1
Mus musculus [5] = test: Anticonvulsant activity in mouse assessed as protection against subcutaneous pentylenetetrazol-induced seizures at 30 mg/kg, ip measured after 0.5 hrs; type: functional, organism-based
How it was run: (§2)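 Mice dosed ip as 0.5% methylcellulose suspension; pentylenetetrazole 85 mg/kg in 0.9% NaCl injected subcutaneously into posterior midline, animals watched at least 30 min. Protection = no threshold seizure (single clonic spasm episode lasting ≥5 s); scored protected/tested.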

Mus musculus [6] = test: Anticonvulsant activity in mouse assessed as protection against subcutaneous pentylenetetrazol-induced seizures at 100 mg/kg, ip measured after 0.5 hrs; type: functional, organism-based; how it was run: as §2
Mus musculus [7] = test: Anticonvulsant activity in mouse assessed as protection against subcutaneous pentylenetetrazol-induced seizures at 30 mg/kg, ip measured after 4 hrs; type: functional, organism-based; how it was run: as §2
Mus musculus [8] = test: Anticonvulsant activity in mouse assessed as protection against subcutaneous pentylenetetrazol-induced seizures at 100 mg/kg, ip measured after 4 hrs; type: functional, organism-based; how it was run: as §2
Mus musculus [9] = test: Neurotoxicity in mouse at 30 mg/kg, ip after 0.5 hrs by rotarod test; type: toxicity, organism-based; details: in vivo
How it was run: (§3)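 Mice were dosed ip with compound suspended in 0.5% methylcellulose. Rotarod: a 1 in. knurled rod turning at 6 rpm. Neurotoxicity was scored as failure to stay on the rod for at least 1 min in each of three trials. Results are given as the number of animals affected out of the number tested.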

Mus musculus [10] = test: Neurotoxicity in mouse at 30 mg/kg, ip after 4 hrs by rotarod test; type: toxicity, organism-based; details: in vivo; how it was run: as §3
Mus musculus [11] = test: Neurotoxicity in mouse at 100 mg/kg, ip after 0.5 hrs by rotarod test; type: toxicity, organism-based; details: in vivo; how it was run: as §3
Mus musculus [12] = test: Neurotoxicity in mouse at 100 mg/kg, ip after 4 hrs by rotarod test; type: toxicity, organism-based; details: in vivo; how it was run: as §3
Mus musculus [13] = test: Neurotoxicity in mouse at 300 mg/kg, ip after 0.5 hrs by rotarod test; type: toxicity, organism-based; details: in vivo; how it was run: as §3
Vibrio harveyi [14] = test: Mutagenicity in Vibrio harveyi BB7 assessed as number of colonies after 48 hrs (reference value: 13 to 14 no_unit); type: ADME, organism-based; details: in vivo
How it was run: (§4)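 Vibrio harveyi mutagenicity test: test compound was added to exponentially growing cultures (A600 = 0.1, 30 °C) and grown to OD600 0.3–0.4. Then 5 × 10^6 cells were plated on BOSS agar with neomycin (final 100 µg/mL) and incubated 48 h at 30 °C. Neomycin-resistant colonies were counted. Triplicate; controls were water, DMSO and NQNO 40 ng/mL.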

Vibrio harveyi [15] = test: Mutagenicity in Vibrio harveyi BB7X assessed as number of colonies after 48 hrs (reference value: 15 to 16 no_unit); type: ADME, organism-based; details: in vivo; how it was run: as §4
Vibrio harveyi [16] = test: Mutagenicity in Vibrio harveyi BB7M assessed as number of colonies after 48 hrs (reference value: 13 to 14 no_unit); type: ADME, organism-based; details: in vivo; how it was run: as §4
Vibrio harveyi [17] = test: Mutagenicity in Vibrio harveyi BB7XM assessed as number of colonies after 48 hrs (reference value: 14 no_unit); type: ADME, organism-based; details: in vivo; how it was run: as §4
Vibrio harveyi [18] = test: Antimutagenic activity against Vibrio harveyi BB7 assessed as inhibition of NQNO-induced mutagenicity after 48 hrs; type: functional
How it was run: (§5)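 V. harveyi cultures grown exponentially to A600 0.1 at 30 °C, exposed to test compound for 15 min, then to NQNO, and grown on to A600 0.3–0.4. 5 × 10⁶ cells plated on BOSS agar with neomycin (100, final). Neomycin-resistant colonies counted after 48 h at 30 °C. Result given as % inhibition of NQNO mutagenicity; three independent repeats.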

Vibrio harveyi [19] = test: Antimutagenic activity against Vibrio harveyi BB7X assessed as inhibition of NQNO-induced mutagenicity after 48 hrs; type: functional; how it was run: as §5
Vibrio harveyi [20] = test: Antimutagenic activity against Vibrio harveyi BB7M assessed as inhibition of NQNO-induced mutagenicity after 48 hrs; type: functional; how it was run: as §5
Vibrio harveyi [21] = test: Antimutagenic activity against Vibrio harveyi BB7XM assessed as inhibition of NQNO-induced mutagenicity after 48 hrs; type: functional; how it was run: as §5
Rattus norvegicus [22] = test: Anticonvulsant activity in rat assessed as protection against maximal electric shock-induced seizures at 30 mg/kg, po measured after 0.5 hrs; type: functional, organism-based
How it was run: (§6)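 Rats dosed ip or orally as 0.5% methylcellulose suspension; maximal electroshock at listed time. Protection = abolition of hindlimb tonic extension; 4 rats per group, scored protected/tested.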

Rattus norvegicus [23] = test: Anticonvulsant activity in rat assessed as protection against maximal electric shock-induced seizures at 30 mg/kg, po measured after 1 hr; type: functional, organism-based; how it was run: as §6
Rattus norvegicus [24] = test: Anticonvulsant activity in rat assessed as protection against maximal electric shock-induced seizures at 30 mg/kg, po measured after 2 hrs; type: functional, organism-based; how it was run: as §6
Rattus norvegicus [25] = test: Neurotoxicity in rat at 30 mg/kg, po after […] by rotarod test; type: toxicity, organism-based; details: in vivo
Rattus norvegicus [26] = test: Neurotoxicity in rat at 30 mg/kg, po after 0.5 hrs by rotarod test; type: toxicity, organism-based; details: in vivo
Rattus norvegicus [27] = test: Neurotoxicity in rat at 30 mg/kg, po after 1 hr by rotarod test; type: toxicity, organism-based; details: in vivo
Rattus norvegicus [28] = test: Neurotoxicity in rat at 30 mg/kg, po after 2 hrs by rotarod test; type: toxicity, organism-based; details: in vivo
Rattus norvegicus [29] = test: Neurotoxicity in rat at 30 mg/kg, po after 4 hrs by rotarod test; type: toxicity, organism-based; details: in vivo
Rattus norvegicus [30] = test: Anticonvulsant activity in rat assessed as protection against maximal electric shock-induced seizures at 30 mg/kg, po measured after […]; type: functional, organism-based
Mus musculus [31] = test: Anticonvulsant activity in mouse assessed as protection against maximal electric shock-induced seizures at 3 mg/kg, ip measured after 0.5 hrs; type: functional, organism-based; how it was run: as §1
Rattus norvegicus [32] = test: Anticonvulsant activity in rat assessed as protection against maximal electric shock-induced seizures at 30 mg/kg, po measured after 4 hrs; type: functional, organism-based; how it was run: as §6

Row | SMILES | Activity (Mus musculus [1]) | Activity (Mus musculus [2]) | Activity (Mus musculus [3]) | Activity (Mus musculus [4]) | Activity (Mus musculus [5]) | Activity (Mus musculus [6]) | Activity (Mus musculus [7]) | Activity (Mus musculus [8]) | Activity (Mus musculus [9]) | Activity (Mus musculus [10]) | Activity (Mus musculus [11]) | Activity (Mus musculus [12]) | Activity (Mus musculus [13]) | Activity (Vibrio harveyi [14]) | Activity (Vibrio harveyi [15]) | Activity (Vibrio harveyi [16]) | Activity (Vibrio harveyi [17]) | Activity (Rattus norvegicus [24]) | Activity (Rattus norvegicus [25]) | Activity (Rattus norvegicus [26]) | also measured
1 | CCC(CO)NCCCOc1cccc(C)c1C (centres undefined) | inactive | inactive | Active | inactive | inactive | inactive | inactive | inactive | Non-toxic | Non-toxic | Toxic | Non-toxic | Toxic | – | – | – | – | – | – | – | –
2 | Cc1cccc(C)c1OCCOCCN1CCC(O)CC1 | inactive | inactive | – | inactive | inactive | – | inactive | inactive | Non-toxic | Non-toxic | – | Non-toxic | Toxic | 22 | 16 | 18 | 26 | – | – | – | inhibition (INH) (Vibrio harveyi [18]): 84%; inhibition (INH) (Vibrio harveyi [19]): 12%; inhibition (INH) (Vibrio harveyi [20]): 34%; inhibition (INH) (Vibrio harveyi [21]): 26%
3 | Cc1cccc(OCCOCCN[C@H]2CC[C@H](O)CC2)c1C | – | – | – | – | – | – | – | – | – | – | – | – | – | 22 | 27 | 25 | 20 | – | – | – | –
4 | Cc1cc(C)c(OCCN[C@H]2CC[C@H](O)CC2)c(C)c1 | inactive | inactive | Active | inactive | inactive | inactive | inactive | – | Non-toxic | Non-toxic | – | Non-toxic | Toxic | – | – | – | – | inactive | Non-toxic | Non-toxic | Activity (Rattus norvegicus [22]): inactive; Activity (Rattus norvegicus [23]): inactive; Activity (Rattus norvegicus [27]): Non-toxic; Activity (Rattus norvegicus [28]): Non-toxic; Activity (Rattus norvegicus [29]): Non-toxic; Activity (Rattus norvegicus [30]): inactive
5 | Cc1cccc(OCCNC(C)CO)c1C (centres undefined) | inactive | inactive | Active | inactive | inactive | inactive | inactive | inactive | Non-toxic | Non-toxic | – | Non-toxic | Toxic | – | – | – | – | – | – | – | –
6 | Cc1cc(C)c(OCCN[C@@H]2CCCC[C@H]2O)c(C)c1 (racemic) | Active | inactive | – | inactive | inactive | – | inactive | inactive | Non-toxic | Non-toxic | Toxic | Non-toxic | Toxic | – | – | – | – | inactive | Non-toxic | Non-toxic | Activity (Rattus norvegicus [22]): inactive; Activity (Rattus norvegicus [23]): inactive; Activity (Mus musculus [31]): inactive; Activity (Rattus norvegicus [27]): Non-toxic; Activity (Rattus norvegicus [28]): Non-toxic; Activity (Rattus norvegicus [29]): Non-toxic
7 | Cc1cccc(C)c1OCCOCCN[C@@H]1CCCC[C@H]1O (racemic) | inactive | inactive | Active | inactive | inactive | inactive | inactive | inactive | Non-toxic | Non-toxic | Non-toxic | Non-toxic | Toxic | 29 | 25 | 26 | 22 | inactive | Non-toxic | Non-toxic | Activity (Rattus norvegicus [22]): inactive; Activity (Rattus norvegicus [32]): inactive; Activity (Rattus norvegicus [27]): Non-toxic; Activity (Rattus norvegicus [28]): Non-toxic; Activity (Rattus norvegicus [29]): Non-toxic; Activity (Rattus norvegicus [30]): inactive; inhibition (INH) (Vibrio harveyi [18]): 82%; inhibition (INH) (Vibrio harveyi [19]): 52%; inhibition (INH) (Vibrio harveyi [20]): 75%; inhibition (INH) (Vibrio harveyi [21]): 33%
8 | CCC(CO)NCCOc1cccc(C)c1C (centres undefined) | inactive | inactive | Active | inactive | inactive | inactive | inactive | inactive | Non-toxic | Non-toxic | Toxic | Non-toxic | – | – | – | – | – | – | – | – | –
9 | Cc1cccc(OCCCNC(C)CO)c1C (centres undefined) | inactive | inactive | Active | inactive | inactive | inactive | inactive | inactive | Non-toxic | Non-toxic | Toxic | Non-toxic | Toxic | – | – | – | – | – | – | – | –
10 | Cc1cccc(OCCNC(C)(C)CO)c1C | inactive | inactive | Active | inactive | inactive | inactive | inactive | inactive | Non-toxic | Non-toxic | – | Non-toxic | Toxic | – | – | – | – | – | – | – | –
11 | Cc1cc(C)c(OCCNC(C)CO)c(C)c1 (centres undefined) | inactive | inactive | Active | inactive | inactive | inactive | inactive | inactive | Non-toxic | Non-toxic | Toxic | Non-toxic | Toxic | – | – | – | – | inactive | Non-toxic | Non-toxic | Activity (Rattus norvegicus [23]): inactive; Activity (Rattus norvegicus [32]): inactive; Activity (Rattus norvegicus [27]): Non-toxic; Activity (Rattus norvegicus [28]): Non-toxic; Activity (Rattus norvegicus [29]): Non-toxic
12 | Cc1ccc(OCCN[C@H](C)CO)c(C)c1 | – | – | – | – | – | – | – | – | – | – | – | – | – | 22 | 17 | 26 | 23 | – | – | – | –
